Source: PubChem BioAssay AID1735 (Vanderbilt High Throughput Screening Facility, 2009)
pEC50: −log10 of the molar value. Inconclusive results are not listed. Active and inactive are the calls of the source.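 How the source made its calls: active means sigmoid dose curve converging in at least two of three replicates, including loose fits with few points beside the midpoint; inactive means curve converging in fewer than two replicates.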

What follows are molecules tested on HEK293 thallium flux, FluoZin-2 fluorescence, ouabain+bumetanide (assay: native HEK Tl+ uptake potency with bumetanide block – HEK cells, counterscreen 2, counter-screen for KCC2 modulator project, dose response (AID 1735)).
How it was run: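 Material: HEK cells | Buffer or medium: HBSS-HEPES plus ouabain and bumetanide | Also added: Thallium stimulus buffer at pH 7.3 | Doses: 11-point threefold dilution series, top dose 30 µM | Schedule: Overnight plating, 10–20 s after thallium read | Detection: Kinetic fluorescence of FluoZin-2 dye, loaded as 0.5 µM AM ester | Repeats: Triplicate, replicates fitted separately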

Row | Structure (SMILES) | pEC50 | EC50
1 | Cc1ccc(-c2n[nH]c(=S)n2/N=C/C=C\c2ccccc2[N+](=O)[O-])cc1 | 6.19 | 
2 | CC(=O)c1cccc(NC(=S)NC(=O)c2ccc(C)cc2)c1 | 5.80 | 
3 | N=C1SCC(=O)N1c1ncc(Cc2cccc(Cl)c2)s1 | 5.52 | 
4 | COC(=O)c1sccc1NC(=S)OC | 5.80 | 
5 | O=C(NC(=S)Nc1nc(-c2cccc([N+](=O)[O-])c2)cs1)c1cc(Cl)ccc1Cl | 6.16 | 
6 | S=C(NCCc1ccccc1)N/N=C/c1cccc(Cl)c1Cl |  | 14300 nM (inactive)
7 | COC(=O)[C@@H](NC(=O)O[C@@H]1C(=O)c2ccc(OC)cc2O[C@H]1c1cccc(C(F)(F)F)c1)C(C)C | 6.21 | 
8 | NC(=S)N=Nc1c(O)n(Cc2ccccc2)c2ccccc12 |  | 88.3 nM (inactive)
9 | O=[N+]([O-])c1ccc(-c2cn(-c3ccccc3F)c(=S)[nH]2)cc1 | 6.28 | 
10 | NC(=S)N=Nc1c(O)n(Cc2ccc(F)cc2)c2ccccc12 | 5.66 | 
11 | CCOCCCNC(=O)c1ccc(-n2c(=S)[nH]c3ccccc3c2=O)cc1 |  | 24200 nM (inactive)
12 | COc1ccc(N2C(=S)N=C(Nc3cccc(C)c3)C23CCCCC3)cc1 | 5.58 | 
13 | CCOc1[nH]n(-c2ccccc2)c(=O)c1C=Nc1ccc(F)cc1F | 5.66 | 
14 | Cc1nn(-c2nc3ccccc3[nH]2)c(N)c1-c1ccccc1 | 5.61 | 
15 | CCOc1ccc2nc(SC3CC(=O)N(c4cccc(OC)c4)C3=O)sc2c1 (stereo not drawn) | 5.49 | 
16 | Cc1onc(-c2ccccc2Cl)c1C(=O)NC(=S)Nc1ccc(C(C)C)cc1 | 6.61 | 
17 | O=C(NC(=S)Nc1ccc2c(c1)OCO2)c1ccc(Cl)cc1 |  | 58.5 nM (inactive)
18 | COc1ccc(Cn2c(=S)[nH]c3ccccc32)cc1 | 6.40 | 
